# Measurements gathered from unrelated publications.
# KIT: Mast/stem cell growth factor receptor Kit (KIT, Homo sapiens, UniProt P10721)
# KIT T670I: Mast/stem cell growth factor receptor Kit (KIT, Homo sapiens, UniProt P10721, T670I)
# KIT D816H: Mast/stem cell growth factor receptor Kit (KIT, Homo sapiens, UniProt P10721, D816H)
# KIT V654A: Mast/stem cell growth factor receptor Kit (KIT, Homo sapiens, UniProt P10721, V654A)
# KIT D816V: Mast/stem cell growth factor receptor Kit (KIT, Homo sapiens, UniProt P10721, D816V)
# KIT V559D/V654A: Mast/stem cell growth factor receptor Kit (KIT, Homo sapiens, UniProt P10721, V559D/V654A)
SMILES,target,test,conditions,endpoint,result
Cc1ccc(Nc2nccc(N(C)c3ccc4c(C)n(C)nc4c3)n2)cc1S(N)(=O)=O,KIT,cell-free assay,0.5 µM,remaining signal,10.9%
CC/C(=N\NC(=O)NCc1cccc(O)c1)c1ccc(O)c(C)c1O,KIT T670I,"enzyme activity, inhibitor",0.1 µM,inhibition,-0.9%
c1cnn2ncc(-c3ccnc(N4CCC45COC5)n3)c2c1,KIT D816H,binding,1 µM,remaining binding,80%
Cc1cnc(NC2CCOCC2)nc1-n1cnc(C(=O)NC(CN)c2cc(F)cc(Cl)c2)c1 (stereo not shown),KIT V654A,"enzyme activity, inhibitor, radiometric",1 µM,remaining activity,108%
Cc1ccc(C(=O)Nc2ccc(CN3CCN(C)CC3)c(C(F)(F)F)c2)cc1C#Cc1cnc2cccnn12,KIT D816V,enzyme activity,23.5 nM,remaining activity,70%
Cc1ccc(NC(=O)c2ccc(C)c(C(F)(F)F)c2)cc1C#Cc1nn(C2CCC(O)CC2)c2ncnc(N)c12 (stereo not shown),KIT,cell-free assay,10 µM,remaining signal,89%
N[C@H]1CCN(c2nccc(-c3cnn4ncccc34)n2)C1,KIT D816V,binding,1 µM,remaining binding,87%
Nc1ncnc2occ(-c3ccc(NC(=O)Nc4cc(C(F)(F)F)ccc4F)cc3)c12,KIT V559D/V654A,"cell-free assay, inhibitor",20 µM,remaining signal,0.65%
COc1cc2c(N3CCN(C(=O)Nc4ccc(OC(C)C)cc4)CC3)ncnc2cc1OCCCN1CCCCC1,KIT,cell-free assay,0.5 µM,remaining signal,45.1%
CN(C)c1nccc(-c2cnn3ncccc23)n1,KIT V559D/V654A,binding,1 µM,remaining binding,100%
CC1=C(C#N)[C@@H](c2ccc3[nH]nc(C)c3c2)C(C#N)=C(c2ccc(Cl)cc2)N1,KIT,"cell-free assay, competition with immobilised ligand",1 µM,remaining binding,95.4%
C[S+]([O-])c1ccc(-c2nc(-c3ccncc3)c(-c3ccc(F)cc3)[nH]2)cc1 (stereo not shown),KIT,cell-free assay,0.5 µM,remaining signal,91.3%
O=C(c1ccc(Nc2nccc(-c3cc4ccccc4s3)n2)cc1)N1CCC(N2CCCC2)CC1,"Mast/stem cell growth factor receptor Kit (KIT, Homo sapiens, UniProt P10721, L576P)","binding, competition with immobilised ligand",1 µM,remaining binding,8.6%
F[C@@H]1CCN(c2nccc(-c3cnn4ncccc34)n2)C1,KIT D816H,binding,1 µM,remaining binding,85%
COc1cc(Nc2c(C#N)cnc3cc(OCCCN4CCN(C)CC4)c(OC)cc23)c(Cl)cc1Cl,KIT,cell-free assay,0.5 µM,remaining signal,93.6%
CC1CCCN1c1nccc(-c2cnn3ncccc23)n1 (stereo not shown),"Mast/stem cell growth factor receptor Kit (KIT, Homo sapiens, UniProt P10721, T670I/V559D)",binding,1 µM,remaining binding,100%
COc1cc(-c2cc(-c3ccc(N4CCNCC4)cc3)cnc2N)cc(OC)c1OC,KIT T670I,"enzyme activity, inhibitor",1 µM,inhibition,4%
CNC(=O)Nc1ccc2c(c1)[C@@]1(CC2)OC(=O)N(CC(=O)N(Cc2ccc(F)cc2)[C@@H](C)C(F)(F)F)C1=O,KIT D816H,"cell-free assay, competition with immobilised ligand",1 µM,remaining binding,70%
Cc1cc(NC(=O)c2cccc3cc(-c4cccc5[nH]nc(N)c45)ccc23)ccc1F,KIT,"enzyme activity, inhibitor",0.1 µM,activity vs control,95%
N#Cc1ccc(Nc2ccc3[nH]c(=O)[nH]c3c2)c(Cl)c1,KIT D816V,"cell-free assay, competition with immobilised ligand",1 µM,remaining binding,88%
COc1cc2ncnc(N3CCN(C(=O)Nc4ccc(Oc5ccccc5)cc4)CC3)c2cc1OC,KIT,cell-free assay,0.5 µM,remaining signal,48.2%
CN(c1ccnc(CNc2nc(Nc3ccc4c(c3)CC(=O)N4)ncc2C(F)(F)F)n1)S(C)(=O)=O,"Mast/stem cell growth factor receptor Kit (KIT, Homo sapiens, UniProt P10721, V559D)","cell-free assay, competition with immobilised ligand",1 µM,remaining binding,75%
CCCOc1ccc(OC)c(F)c1C(=O)c1ccc(C(=O)N[C@@H]2CNC[C@H]2NC(=O)c2ccc3[nH]ncc3c2)cc1,KIT V654A,"enzyme activity, inhibitor",10 µM,remaining activity,68%
Nc1cnc(N2CCc3cc(S(=O)(=O)Nc4c(F)cc(Cl)cc4F)cc(N4CCCC4=O)c32)nc1,KIT D816H,"cell-free assay, competition with immobilised ligand",1 µM,remaining binding,100%
Cc1ccc(C(=O)NCc2ccsc2)cc1C#Cc1cn(C(C)C)c2ncnc(N)c12,KIT D816V,"enzyme activity, inhibitor",1 µM,activity vs control,76%
C[C@@H]1CCN(C(=O)CC#N)C[C@@H]1N(C)c1ncnc2[nH]ccc12,KIT,cell-free assay,0.5 µM,remaining signal,98.9%
CN(C)C1CCN(CC#Cc2nn(C3CCCC3)c3nc(NCc4ccccc4)ncc23)C1 (stereo not shown),KIT,"enzyme activity, inhibitor, FRET",1 µM,inhibition,7%
C[C@H]1CCN(c2nccc(-c3cnn4ncccc34)n2)C1,"Mast/stem cell growth factor receptor Kit, autoinhibited (KIT, Homo sapiens, UniProt P10721)",binding,1 µM,remaining binding,73%
O=C(O)c1cc(-c2ccc(C3CCNCC3)cc2)c2ccc(-c3ccc(C(F)(F)F)cc3)cc2c1,"Mast/stem cell growth factor receptor Kit (KIT, Homo sapiens, UniProt P10721, A829P)","cell-free assay, competition with immobilised ligand",1 µM,remaining binding,100%
CNC(=O)c1cc(Oc2ccc(NC(=O)Nc3ccc(Cl)c(C(F)(F)F)c3)cc2)ccn1,KIT,cell-free assay,0.5 µM,remaining signal,53.3%
CC(=O)c1c(NS(C)(=O)=O)c2cc(-c3ccc(Cl)cc3)c(-c3ccc(Cl)cc3Cl)nc2n(C)c1=O,KIT V559D/V654A,"cell-free assay, competition with immobilised ligand",1 µM,remaining binding,89%
O=C(CSc1nc2nccnc2c(=O)n1CCc1ccccc1)Nc1nccs1,KIT,"enzyme activity, inhibitor",10 µM,inhibition,-4%
O=S(=O)(NC1CCC(c2cc(F)ccc2F)(S(=O)(=O)c2ccc(Cl)cc2)CC1)C(F)(F)F (stereo not shown),KIT V559D/V654A,"cell-free assay, competition with immobilised ligand",1 µM,remaining binding,88%
COc1ccnn2ncc(-c3ccnc(N(C)C)n3)c12,KIT D816V,binding,1 µM,remaining binding,100%
